Test results taken from ChEMBL document CHEMBL4321879, “Novel Class of Colony-Stimulating Factor 1 Receptor Kinase Inhibitors Based on an o-Aminopyridyl Alkynyl Scaffold as Potential Treatment for Inflammatory Disorders” (J Med Chem, 2020).

Tests used:
[1] = target: Macrophage colony-stimulating factor 1 receptor (Homo sapiens, UniProt P07333); assay: Inhibition of recombinant CSF1R (unknown origin) using poly (Glu, Tyr)4:1 as substrate measured after 1 hr by ELISA
[2] = target: Fibroblast growth factor receptor 1 (Homo sapiens, UniProt P11362); assay: Inhibition of recombinant human N-terminal GST-tagged FGFR1 (456 to 765 residues) expressed in baculovirus infected Sf21 insect cells using poly (Glu, Tyr)4:1 as substrate measured after 1 hr by ELISA
Outline: (§1)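 Recombinant kinase was incubated with compound in reaction buffer containing 5 μM ATP, in wells precoated with poly(Glu,Tyr) 4:1, for 1 h at 37 °C. Phosphorylation was detected by ELISA.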

[3] = target: Fibroblast growth factor receptor 3 (Homo sapiens, UniProt P22607); assay: Inhibition of recombinant human N-terminal His6-tagged FGFR3 (447 to 761 residues) expressed in baculovirus infected Sf21 insect cells using poly (Glu, Tyr)4:1 as substrate measured after 1 hr by ELISA; outline: as §1
[4] = target: Vascular endothelial growth factor receptor 1 (Homo sapiens) (UniProt P17948); assay: Inhibition of recombinant human VEGFR1 expressed in Spodoptera frugiperda insect cells at 1000 nM using poly (Glu, Tyr)4:1 as substrate measured after 1 hr by ELISA relative to control
Outline: (§2)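 ELISA kinase assay: recombinant kinase added to wells precoated with poly(Glu,Tyr)4:1 and incubated with compound in reaction buffer containing 5 μM ATP, 37 °C for 1 h; wells then washed before antibody detection.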

[5] = target: Vascular endothelial growth factor receptor 3 (Homo sapiens) (UniProt P35916); assay: Inhibition of recombinant VEGFR3 (unknown origin) at 1000 nM using poly (Glu, Tyr)4:1 as substrate measured after 1 hr by ELISA relative to control; outline: as §1
Sequence of Vascular endothelial growth factor receptor 3 (Homo sapiens) (P35916 whole entry): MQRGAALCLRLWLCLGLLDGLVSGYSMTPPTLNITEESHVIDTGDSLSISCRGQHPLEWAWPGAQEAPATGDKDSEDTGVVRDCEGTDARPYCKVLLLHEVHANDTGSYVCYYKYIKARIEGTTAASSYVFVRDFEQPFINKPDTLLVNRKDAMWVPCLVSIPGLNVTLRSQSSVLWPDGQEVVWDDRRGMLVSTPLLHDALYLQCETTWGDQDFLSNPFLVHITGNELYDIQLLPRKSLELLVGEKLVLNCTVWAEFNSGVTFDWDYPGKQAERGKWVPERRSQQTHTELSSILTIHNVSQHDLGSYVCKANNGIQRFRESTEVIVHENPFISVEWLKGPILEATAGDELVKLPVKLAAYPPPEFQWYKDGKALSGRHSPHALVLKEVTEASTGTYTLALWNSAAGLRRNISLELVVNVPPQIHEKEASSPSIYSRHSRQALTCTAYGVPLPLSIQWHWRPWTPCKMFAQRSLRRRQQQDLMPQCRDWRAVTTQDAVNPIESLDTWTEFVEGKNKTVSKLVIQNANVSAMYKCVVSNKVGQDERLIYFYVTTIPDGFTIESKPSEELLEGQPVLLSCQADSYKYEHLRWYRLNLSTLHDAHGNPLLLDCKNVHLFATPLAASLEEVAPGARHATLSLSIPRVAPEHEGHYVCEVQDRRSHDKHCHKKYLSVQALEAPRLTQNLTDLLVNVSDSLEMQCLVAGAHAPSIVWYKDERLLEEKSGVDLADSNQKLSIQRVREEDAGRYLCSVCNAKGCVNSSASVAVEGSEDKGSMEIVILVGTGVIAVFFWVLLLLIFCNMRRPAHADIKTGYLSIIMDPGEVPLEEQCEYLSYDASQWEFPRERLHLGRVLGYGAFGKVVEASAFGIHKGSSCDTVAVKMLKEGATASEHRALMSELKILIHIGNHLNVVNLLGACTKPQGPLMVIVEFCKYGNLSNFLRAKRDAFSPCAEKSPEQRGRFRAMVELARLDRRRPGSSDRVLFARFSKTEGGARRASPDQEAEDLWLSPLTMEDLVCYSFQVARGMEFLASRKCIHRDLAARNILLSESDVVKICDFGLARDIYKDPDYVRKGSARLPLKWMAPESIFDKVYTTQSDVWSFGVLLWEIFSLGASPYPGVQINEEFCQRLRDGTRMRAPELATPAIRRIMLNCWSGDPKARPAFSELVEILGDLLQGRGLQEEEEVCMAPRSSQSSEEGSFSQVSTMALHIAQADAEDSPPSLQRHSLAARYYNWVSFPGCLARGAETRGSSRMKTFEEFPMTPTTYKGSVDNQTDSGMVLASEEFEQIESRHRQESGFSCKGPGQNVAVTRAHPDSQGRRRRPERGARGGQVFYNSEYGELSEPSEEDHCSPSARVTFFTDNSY

[6] = target: Platelet-derived growth factor receptor alpha (Homo sapiens) (UniProt P16234); assay: Inhibition of recombinant human N-terminal His6-tagged PDGFRalpha (550 to end residues) expressed in baculovirus infected Sf21 insect cells at 1000 nM using poly (Glu, Tyr)4:1 as substrate measured after 1 hr by ELISA relative to control; outline: as §2
Sequence of Platelet-derived growth factor receptor alpha (Homo sapiens) (P16234 whole entry): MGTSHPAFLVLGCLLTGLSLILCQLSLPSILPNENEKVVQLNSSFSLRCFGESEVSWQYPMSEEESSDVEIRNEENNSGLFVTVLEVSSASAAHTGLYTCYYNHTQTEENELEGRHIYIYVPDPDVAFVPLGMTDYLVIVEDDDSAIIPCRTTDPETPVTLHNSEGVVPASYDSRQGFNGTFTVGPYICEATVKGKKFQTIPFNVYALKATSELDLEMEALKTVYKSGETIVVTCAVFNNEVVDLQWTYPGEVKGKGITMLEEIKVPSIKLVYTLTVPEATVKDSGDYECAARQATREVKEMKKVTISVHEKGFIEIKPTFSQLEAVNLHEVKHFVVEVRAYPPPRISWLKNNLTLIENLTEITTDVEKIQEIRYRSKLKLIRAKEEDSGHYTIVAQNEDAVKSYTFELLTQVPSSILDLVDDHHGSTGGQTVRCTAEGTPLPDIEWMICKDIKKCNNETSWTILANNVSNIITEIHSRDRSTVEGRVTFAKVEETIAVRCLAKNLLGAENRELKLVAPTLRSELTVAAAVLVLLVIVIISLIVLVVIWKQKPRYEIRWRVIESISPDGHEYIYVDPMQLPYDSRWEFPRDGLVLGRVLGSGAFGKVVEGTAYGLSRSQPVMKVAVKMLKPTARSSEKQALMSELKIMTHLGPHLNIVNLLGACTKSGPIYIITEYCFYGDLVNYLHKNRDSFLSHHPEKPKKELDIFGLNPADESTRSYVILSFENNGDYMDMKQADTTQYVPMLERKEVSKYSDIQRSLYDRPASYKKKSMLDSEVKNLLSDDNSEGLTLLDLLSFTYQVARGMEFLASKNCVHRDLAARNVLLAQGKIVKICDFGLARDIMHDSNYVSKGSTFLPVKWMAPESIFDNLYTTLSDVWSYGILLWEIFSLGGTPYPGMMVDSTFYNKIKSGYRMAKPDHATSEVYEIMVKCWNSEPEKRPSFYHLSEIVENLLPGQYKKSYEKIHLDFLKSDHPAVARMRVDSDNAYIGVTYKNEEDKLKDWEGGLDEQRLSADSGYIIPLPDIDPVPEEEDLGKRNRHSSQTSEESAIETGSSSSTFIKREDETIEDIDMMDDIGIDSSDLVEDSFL

[7] = target: Proto-oncogene tyrosine-protein kinase receptor Ret (Homo sapiens) (UniProt P07949); assay: Inhibition of recombinant human N-terminal GST-tagged RET (658 to end residues) expressed in baculovirus infected Sf21 insect cells at 1000 nM using poly (Glu, Tyr)4:1 as substrate measured after 1 hr by ELISA relative to control; outline: as §1
Sequence of Proto-oncogene tyrosine-protein kinase receptor Ret (Homo sapiens) (P07949 whole entry, the tested form may be a part): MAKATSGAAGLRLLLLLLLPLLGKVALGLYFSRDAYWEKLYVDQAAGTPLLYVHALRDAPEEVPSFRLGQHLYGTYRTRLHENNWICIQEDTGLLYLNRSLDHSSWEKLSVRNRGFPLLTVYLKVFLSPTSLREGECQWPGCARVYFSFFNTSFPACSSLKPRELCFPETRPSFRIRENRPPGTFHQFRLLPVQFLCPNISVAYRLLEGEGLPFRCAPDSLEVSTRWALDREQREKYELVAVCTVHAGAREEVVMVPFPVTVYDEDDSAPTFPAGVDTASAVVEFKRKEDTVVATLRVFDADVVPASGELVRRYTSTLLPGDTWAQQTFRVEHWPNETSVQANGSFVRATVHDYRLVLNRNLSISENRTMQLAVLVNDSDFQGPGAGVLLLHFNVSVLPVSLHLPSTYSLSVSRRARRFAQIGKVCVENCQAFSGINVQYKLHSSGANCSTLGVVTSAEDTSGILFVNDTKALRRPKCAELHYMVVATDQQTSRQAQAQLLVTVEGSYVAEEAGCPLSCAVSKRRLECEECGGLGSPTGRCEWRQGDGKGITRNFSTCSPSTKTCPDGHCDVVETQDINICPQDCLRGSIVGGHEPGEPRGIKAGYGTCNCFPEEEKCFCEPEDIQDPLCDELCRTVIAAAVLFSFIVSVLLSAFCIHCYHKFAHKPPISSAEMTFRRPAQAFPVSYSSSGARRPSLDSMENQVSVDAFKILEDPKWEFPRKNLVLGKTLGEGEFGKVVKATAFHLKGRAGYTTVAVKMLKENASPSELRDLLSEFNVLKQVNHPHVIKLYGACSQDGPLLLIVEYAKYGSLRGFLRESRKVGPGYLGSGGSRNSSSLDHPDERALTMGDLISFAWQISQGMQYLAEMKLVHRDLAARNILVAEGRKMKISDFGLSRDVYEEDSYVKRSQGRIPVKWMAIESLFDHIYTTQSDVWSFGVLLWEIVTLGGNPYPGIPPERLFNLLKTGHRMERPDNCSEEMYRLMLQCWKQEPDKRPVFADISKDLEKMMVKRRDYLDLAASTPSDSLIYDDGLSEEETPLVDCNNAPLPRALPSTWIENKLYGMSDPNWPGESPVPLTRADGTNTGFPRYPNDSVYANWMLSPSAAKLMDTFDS

[8] = target: T1, Fibroblast growth factor receptor 2 (Homo sapiens, UniProt P21802); assay: Inhibition of recombinant human N-terminal His6-tagged FGFR2 (456 to 770 residues) expressed in baculovirus infected Sf21 insect cells at 1000 nM using poly (Glu, Tyr)4:1 as substrate measured after 1 hr by ELISA relative to control; outline: as §1
T1 sequence (P21802 22-821 limits assumed): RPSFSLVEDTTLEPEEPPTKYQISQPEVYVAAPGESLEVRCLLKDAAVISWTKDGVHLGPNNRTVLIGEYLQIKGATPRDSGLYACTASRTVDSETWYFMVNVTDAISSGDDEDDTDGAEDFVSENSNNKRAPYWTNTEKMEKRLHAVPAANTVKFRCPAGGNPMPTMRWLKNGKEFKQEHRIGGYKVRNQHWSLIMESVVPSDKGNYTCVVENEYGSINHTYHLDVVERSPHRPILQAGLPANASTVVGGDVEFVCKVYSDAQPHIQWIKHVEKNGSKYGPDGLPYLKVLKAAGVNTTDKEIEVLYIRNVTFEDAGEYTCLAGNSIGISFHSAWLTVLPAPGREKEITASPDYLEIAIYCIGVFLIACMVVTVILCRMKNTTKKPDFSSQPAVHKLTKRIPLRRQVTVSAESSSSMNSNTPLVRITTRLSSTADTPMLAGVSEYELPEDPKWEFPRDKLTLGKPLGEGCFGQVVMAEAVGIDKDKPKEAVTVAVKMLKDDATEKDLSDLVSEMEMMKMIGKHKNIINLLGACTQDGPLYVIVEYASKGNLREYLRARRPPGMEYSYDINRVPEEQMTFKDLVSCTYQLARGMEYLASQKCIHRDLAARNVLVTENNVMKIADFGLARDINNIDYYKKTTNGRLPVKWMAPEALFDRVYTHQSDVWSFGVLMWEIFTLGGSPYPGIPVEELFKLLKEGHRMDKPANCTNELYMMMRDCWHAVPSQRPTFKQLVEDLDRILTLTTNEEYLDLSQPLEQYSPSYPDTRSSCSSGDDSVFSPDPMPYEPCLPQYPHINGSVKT

[9] = target: Vascular endothelial growth factor receptor 2 (Homo sapiens) (UniProt P35968); assay: Inhibition of recombinant human VEGFR2 (D1-7) expressed in Spodoptera frugiperda insect cells at 100 nM using poly (Glu, Tyr)4:1 as substrate measured after 1 hr by ELISA relative to control; outline: as §2
[10] = target: Platelet-derived growth factor receptor alpha (Homo sapiens) (UniProt P16234); assay: Inhibition of recombinant human N-terminal His6-tagged PDGFRalpha (550 to end residues) expressed in baculovirus infected Sf21 insect cells at 100 nM using poly (Glu, Tyr)4:1 as substrate measured after 1 hr by ELISA relative to control; outline: as §2
[11] = target: Epidermal growth factor receptor (Homo sapiens) (UniProt P00533); assay: Inhibition of recombinant human N-terminal GST-tagged EGFR (696 to end residues) expressed in baculovirus infected Sf21 insect cells at 100 nM using poly (Glu, Tyr)4:1 as substrate measured after 1 hr by ELISA relative to control; outline: as §1
[12] = target: Proto-oncogene tyrosine-protein kinase Src (Homo sapiens) (UniProt P12931); assay: Inhibition of recombinant human full-length N-terminal His6-tagged Src expressed in Sf21 insect cells at 100 nM using poly (Glu, Tyr)4:1 as substrate measured after 1 hr by ELISA relative to control; outline: as §2
Sequence of Proto-oncogene tyrosine-protein kinase Src (Homo sapiens) (P12931 2-536 limits assumed): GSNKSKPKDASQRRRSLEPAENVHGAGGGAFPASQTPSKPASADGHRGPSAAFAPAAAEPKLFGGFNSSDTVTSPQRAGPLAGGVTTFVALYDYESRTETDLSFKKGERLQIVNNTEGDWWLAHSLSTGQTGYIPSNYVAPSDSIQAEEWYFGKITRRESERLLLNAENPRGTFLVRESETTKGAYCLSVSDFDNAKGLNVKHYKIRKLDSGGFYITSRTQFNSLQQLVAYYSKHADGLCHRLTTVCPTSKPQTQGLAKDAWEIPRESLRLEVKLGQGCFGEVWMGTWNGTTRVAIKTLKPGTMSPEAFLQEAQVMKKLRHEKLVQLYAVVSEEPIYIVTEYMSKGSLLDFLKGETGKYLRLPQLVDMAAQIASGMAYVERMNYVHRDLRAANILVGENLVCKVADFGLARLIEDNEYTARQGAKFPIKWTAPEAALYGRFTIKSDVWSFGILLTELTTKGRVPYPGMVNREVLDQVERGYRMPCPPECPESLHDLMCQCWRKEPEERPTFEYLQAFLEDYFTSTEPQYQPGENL

[13] = target: Ephrin type-A receptor 2 (Homo sapiens) (UniProt P29317); assay: Inhibition of recombinant human N-terminal His6-tagged EphA2 (596 to 900 residues) expressed in baculovirus infected Sf21 insect cells at 100 nM using poly (Glu, Tyr)4:1 as substrate measured after 1 hr by ELISA relative to control; outline: as §1
[14] = target: Insulin-like growth factor 1 receptor (Homo sapiens) (UniProt P08069); assay: Inhibition of recombinant human N-terminal His6-tagged IGF1R (959 to end residues) expressed in baculovirus infected Sf21 insect cells at 100 nM using poly (Glu, Tyr)4:1 as substrate measured after 1 hr by ELISA relative to control; outline: as §2
[15] = target: T1, Fibroblast growth factor receptor 2; assay: Inhibition of recombinant human N-terminal His6-tagged FGFR2 (456 to 770 residues) expressed in baculovirus infected Sf21 insect cells at 100 nM using poly (Glu, Tyr)4:1 as substrate measured after 1 hr by ELISA relative to control; outline: as §1
[16] = target: Vascular endothelial growth factor receptor 3 (Homo sapiens) (UniProt P35916); assay: Inhibition of recombinant VEGFR3 (unknown origin) at 10 nM using poly (Glu, Tyr)4:1 as substrate measured after 1 hr by ELISA relative to control; outline: as §1
[17] = target: Proto-oncogene tyrosine-protein kinase receptor Ret (Homo sapiens) (UniProt P07949); assay: Inhibition of recombinant human N-terminal GST-tagged RET (658 to end residues) expressed in baculovirus infected Sf21 insect cells at 10 nM using poly (Glu, Tyr)4:1 as substrate measured after 1 hr by ELISA relative to control; outline: as §1
RAW264.7 = assay: Antiinflammatory activity in mouse RAW264.7 cells assessed as reduction in LPS-induced TNFalpha release measured after 24 hrs by ELISA; assay type: functional, cell-based; details: RAW264.7, 24 h
Outline: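 RAW264.7 cells in DMEM with 10% FBS and 0.125% DMSO were incubated with compound, then primed with LPS 1 μg/mL for 24 h. Supernatant TNF-α and IL-6 measured by mouse ELISA. IC50 from log(inhibitor) versus normalized response nonlinear fit.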

[18] = Cytotoxicity against mouse RAW264.7 cells assessed as reduction in cell viability measured after 24 hrs by CCK8 assay; assay type: cell-based
Outline: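 RAW264.7 cells were seeded in triplicate in DMEM and exposed to compound for 24 h. CCK-8 was added, incubated 1 h, and absorbance read at 450 nm with 570 nm reference. CC50 from log(inhibitor) versus normalized response nonlinear fit.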

[19] = MRT (infinity) in Sprague-Dawley rat at 5 mg/kg, po administered via gavage by LC-MS/MS analysis; assay type: ADME, organism-based; details: in vivo
Outline: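 Male SD rats (200 ± 20 g), fasted 12 h, n = 3; oral gavage 5 mg/kg in DMSO/HPMC (5/95). Femoral vein blood at 15–1440 min; plasma precipitated with methanol plus internal standard, LC–MS/MS; noncompartmental analysis, Tmax observed directly, MRT = AUMC/AUC.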

## Cc1ccc(C(=O)Nc2ccc(Cl)cc2)cc1C#Cc1cc(-c2cnn(C)c2)cnc1N
[1]
  IC50: 0.7 nM
[2]
  IC50: > 1000 nM
[3]
  IC50: > 1000 nM
[4]
  inhibition: 89.8%
[5]
  inhibition: 100%
[6]
  inhibition: 92.6%
[7]
  inhibition: 96.6%
[8]
  inhibition: 20.7%
[9]
  inhibition: 83.6%
[10]
  inhibition: 83.9%
[11]
  inhibition: 7.4%
[12]
  inhibition: 61.7%
[13]
  inhibition: 31.4%
[14]
  inhibition: 0%
[15]
  inhibition: 16.2%
[16]
  inhibition: 27.3%
[17]
  inhibition: 42.7%
RAW264.7
  IC50: 110 nM
[18]
  CC50 at 24 h: 66000 nM
[19]
  MRT inf: 5.42 h
